Laboratory results taken from ChEMBL document CHEMBL4229525, “Anti-angiogenic and anticancer effects of baicalein derivatives based on transgenic zebrafish model” (Bioorg Med Chem, 2018).

Legend:
Danio rerio [1] = organism: Danio rerio; experiment: Antiangiogenic activity in 24 to 72 hrs post fertilized zebra fish embryo harboring fli1:EGFP after 48 hrs by fluorescence microscopic analysis; format: functional
Method in brief: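 Tg(fli1:EGFP) zebrafish: 20 dechorionated 24 hpf embryos per group in 1 mL embryo water with compound (1, 5, 10, 25, 50, 75, 100, 150, 200 μM), 28.5 °C for 48 h. Embryos anaesthetised in 0.016% tricaine; ISVs imaged by fluorescence microscopy at 72 hpf and scored for vessel defects and overall morphology. SU5416 positive control.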

Danio rerio [2] = organism: Danio rerio; experiment: Toxicity in 24 to 72 hrs post fertilized zebra fish embryo harboring fli1:EGFP; format: organism-based; conditions: zebrafish, in vivo
Method in brief: (§1)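 Dechorionated Tg(fli1:EGFP) embryos at 24 hpf, 20 per group, were kept in 1 mL embryo water with compound at 28.5 °C for a further 48 h. Compound was tested at 1, 5, 10, 25, 50, 75, 100, 150 and 200 μM. At 72 hpf, embryos anaesthetised with 0.016% tricaine had their ISVs imaged by fluorescence microscopy, with SU5416 as positive control. Definitions used: LOEC is anti-angiogenic effect in most larvae; LOTC is lowest toxic concentration; LC100 is total embryo lethality. TI = LOTC/LOEC; AI = LC100/LOEC.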

[3] = Toxicity index, ratio of MTC for 24 to 72 hrs post fertilized zebra fish embryo harboring fli1:EGFP to MEC for antiangiogenic activity in 24 to 72 hrs post fertilized zebra fish embryo harboring fli1:EGFP; format: organism-based, Danio rerio; conditions: fli1:EGFP transgenic, zebrafish, in vivo; method in brief: as §1
[4] = Antiangiogenic index, ratio of LC100 for 24 to 72 hrs post fertilized zebra fish embryo harboring fli1:EGFP to MEC for antiangiogenic activity in 24 to 72 hrs post fertilized zebra fish embryo harboring fli1:EGFP; format: toxicity, organism-based, Danio rerio; conditions: fli1:EGFP transgenic, zebrafish, in vivo; method in brief: as §1

| Compound | MEC (Danio rerio [1]) [µM] | LC100 (Danio rerio [2]) [µM] | MTC (Danio rerio [2]) [µM] | selectivity ratio [3] | selectivity ratio [4] |
| --- | --- | --- | --- | --- | --- |
| O=C(COc1c(OCc2ccccc2)cc2oc(-c3ccccc3)cc(=O)c2c1O)N1CCOCC1 | 50 | 100 | 50 | 1 | 2 |
| O=C(COc1c(O)cc2oc(-c3ccccc3)cc(=O)c2c1O)N1CCN(CCO)CC1 | 100 | > 200 | 100 | 1 | > 2 |
| O=C(COc1c(OCc2ccccc2)cc2oc(-c3ccccc3)cc(=O)c2c1O)NCCO | 100 | 200 | 100 | 1 | 2 |
| O=c1cc(-c2ccccc2)oc2cc(O)c(OCCO)c(O)c12 | 5 | 50 | 10 | 2 | 10 |
| O=c1cc(-c2ccccc2)oc2cc(O)c(OCCCCO)c(O)c12 | 5 | 30 | 10 | 2 | 6 |
| CN1CCN(C(=O)COc2c(OCc3ccccc3)cc3oc(-c4ccccc4)cc(=O)c3c2O)CC1 | 10 | 50 | 10 | 1 | 5 |
| O=c1cc(-c2ccccc2)oc2cc(O)c(OCC(O)CO)c(O)c12 (stereo not given) | 50 | 100 | 50 | 1 | 2 |
